MIC data for twelve compounds are collected here from ChEMBL document CHEMBL1158387, “Regioselective synthetic approaches towards 1,2,8,9-tetraazadispiro[4.1.4.2]trideca-2,9-dien-6-ones of potential antimicrobial properties” (2009).

What all share (format): functional
Experiment [1] deals with Staphylococcus aureus. The experiment in a line: Antibacterial activity against Staphylococcus aureus ATCC 25923 after 18 hrs by agar dilution technique. In short, it runs like this: (§1)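 Agar dilution per CLSI; compounds dissolved in DMSO; plates incubated at 37 °C for 18 h; MIC taken as lowest compound concentration spot with no growth. Standard ATCC strains.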
Background: Agar dilution tests growth on a series of plates holding different concentrations.

Experiment [2] deals with Streptococcus agalactiae. As to the kind of experiment: Antibacterial activity against Streptococcus agalactiae […] after 18 hrs by agar dilution technique. An outline of the steps: as §1
Experiment [3] deals with Proteus vulgaris. The experiment in a line: Antibacterial activity against Proteus vulgaris ATCC 13315 after 18 hrs by agar dilution technique. In short, it runs like this:
as §1

The test system of experiment [4] is Klebsiella pneumoniae. As to the kind of experiment: Antibacterial activity against Klebsiella pneumoniae ATCC 33495 after 18 hrs by agar dilution technique. An outline of the steps: as §1
In experiment [5] the test system is Enterococcus faecalis. The experiment in a line: Antibacterial activity against Enterococcus faecalis ATCC 29212 after 18 hrs by agar dilution technique. An outline of the steps:
as §1

For experiment [6], the system named is Escherichia coli. As to the kind of experiment: Antibacterial activity against Escherichia coli ATCC 25922 after 18 hrs by agar dilution technique. An outline of the steps: as §1
The test system of experiment [7] is Candida albicans. The experiment in a line: Antifungal activity against Candida albicans ATCC 20260 after 18 hrs by agar dilution technique. In short, it runs like this:
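Agar dilution per CLSI with compounds dissolved in DMSO and spotted onto agar against ATCC standard strains. Plates were incubated at 37 °C for 18 h.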

In brackets after ≈: the same amount, converted by molar mass. Activity calls are given as the source filed them.

Turning to `O=C(O)c1cn(C2CC2)c2cc(N3CCNCC3)c(F)cc2c1=O` [CIPROFLOXACIN], the minimal inhibitory concentration (MIC) – broadly, the smallest concentration in the dilution series that meets the test's criterion for growth inhibition – in experiment [1] (ATCC 25923, 18 h) was found to be 0.3 µg/mL (≈ 0.905 µM); in experiment [2], 0.6 µg/mL (≈ 1.81 µM); in experiment [3] (ATCC 13315, 18 h), 0.3 µg/mL (≈ 0.905 µM); in experiment [4] (ATCC 33495, 18 h), 1.3 µg/mL (≈ 3.92 µM); in experiment [5] (ATCC 29212, 18 h) it was 0.3 µg/mL (≈ 0.905 µM); in experiment [6] (ATCC 25922, 18 h), 0.3 µg/mL (≈ 0.905 µM). Further, the MIC entry in experiment [7] is “inactive”.

For `Cc1ccc(N2N=C(c3ccccc3)C(c3ccccc3)C23CCC2(C3=O)C(c3ccccc3)C(c3ccccc3)=NN2c2ccc(C)cc2)cc1` (centres undefined), the MIC in experiment [1] (ATCC 25923, 18 h) is 2.5 µg/mL (≈ 3.69 µM); in experiment [2], 2.5 µg/mL (≈ 3.69 µM); in experiment [3] (ATCC 13315, 18 h), 5 µg/mL (≈ 7.39 µM); in experiment [4] (ATCC 33495, 18 h), 5 µg/mL (≈ 7.39 µM); in experiment [5] (ATCC 29212, 18 h) it was 5 µg/mL (≈ 7.39 µM); in experiment [6] (ATCC 25922, 18 h) it was 10 µg/mL (≈ 14.8 µM). In experiment [7], the MIC result was “inactive”.

In the case of `Cc1ccc(/C=C2\CC[C@]3(C2=O)[C@H](c2ccc(C)cc2)C(c2ccccc2)=NN3c2ccccc2)cc1`, the MIC in experiment [1] (ATCC 25923, 18 h) was determined as 2.5 µg/mL (≈ 5.18 µM); in experiment [2], 5 µg/mL (≈ 10.4 µM); in experiment [3] (ATCC 13315, 18 h) it was 1.3 µg/mL (≈ 2.69 µM); in experiment [4] (ATCC 33495, 18 h), 1.3 µg/mL (≈ 2.69 µM); in experiment [5] (ATCC 29212, 18 h) it was 5 µg/mL (≈ 10.4 µM); in experiment [6] (ATCC 25922, 18 h), 0.6 µg/mL (≈ 1.24 µM). In addition, the MIC result in experiment [7] is “inactive”.

On to `Cc1ccc(N2N=C(c3ccccc3)C(c3ccc(Cl)cc3)C23CCC2(C3=O)C(c3ccc(Cl)cc3)C(c3ccccc3)=NN2c2ccc(C)cc2)cc1` (centres undefined), for which the MIC in experiment [1] (ATCC 25923, 18 h) amounted to 10 µg/mL (≈ 13.4 µM); in experiment [2], 10 µg/mL (≈ 13.4 µM); in experiment [3] (ATCC 13315, 18 h) it was 10 µg/mL (≈ 13.4 µM); in experiment [4] (ATCC 33495, 18 h), 5 µg/mL (≈ 6.7 µM); in experiment [5] (ATCC 29212, 18 h) it was 10 µg/mL (≈ 13.4 µM); in experiment [6] (ATCC 25922, 18 h), 10 µg/mL (≈ 13.4 µM). Also, the MIC result in experiment [7] is “inactive”.

Take `O=C1/C(=C/c2ccc(F)cc2)CC[C@@]12[C@H](c1ccc(F)cc1)C(c1ccccc1)=NN2c1ccccc1`: the MIC in experiment [1] (ATCC 25923, 18 h) came to 10 µg/mL (≈ 20.4 µM); in experiment [2] it was 5 µg/mL (≈ 10.2 µM); in experiment [3] (ATCC 13315, 18 h) it was 5 µg/mL (≈ 10.2 µM); in experiment [4] (ATCC 33495, 18 h), 2.5 µg/mL (≈ 5.1 µM); in experiment [5] (ATCC 29212, 18 h) it was 5 µg/mL (≈ 10.2 µM); in experiment [6] (ATCC 25922, 18 h), 10 µg/mL (≈ 20.4 µM). The MIC result in experiment [7] was “inactive”.

For the compound `O=C1C2(CCC13C(c1ccc(F)cc1)C(c1ccccc1)=NN3c1ccccc1)C(c1ccc(F)cc1)C(c1ccccc1)=NN2c1ccccc1` (centres undefined), the MIC in experiment [1] (ATCC 25923, 18 h) was determined as 5 µg/mL (≈ 7.3 µM); in experiment [2], 10 µg/mL (≈ 14.6 µM); in experiment [3] (ATCC 13315, 18 h), 10 µg/mL (≈ 14.6 µM); in experiment [4] (ATCC 33495, 18 h), 10 µg/mL (≈ 14.6 µM); in experiment [5] (ATCC 29212, 18 h), 10 µg/mL (≈ 14.6 µM); in experiment [6] (ATCC 25922, 18 h), 5 µg/mL (≈ 7.3 µM). Further, the MIC result in experiment [7] is “inactive”.

`O=C1/C(=C/c2ccccc2)CC[C@@]12[C@H](c1ccccc1)C(c1ccccc1)=NN2c1ccccc1`: the minimal inhibitory concentration (MIC) came to 5 µg/mL (≈ 11 µM) in experiment [1] (ATCC 25923, 18 h); 2.5 µg/mL (≈ 5.5 µM) in experiment [2]; 2.5 µg/mL (≈ 5.5 µM) in experiment [3] (ATCC 13315, 18 h); 2.5 µg/mL (≈ 5.5 µM) in experiment [4] (ATCC 33495, 18 h); 2.5 µg/mL (≈ 5.5 µM) in experiment [5] (ATCC 29212, 18 h); 5 µg/mL (≈ 11 µM) in experiment [6] (ATCC 25922, 18 h). Moreover, in experiment [7], the MIC entry is “inactive”.

For the compound `Cc1ccc(N2N=C(c3ccccc3)C(c3ccc(F)cc3)C23CCC2(C3=O)C(c3ccc(F)cc3)C(c3ccccc3)=NN2c2ccc(C)cc2)cc1` (centres undefined), the MIC came out at 10 µg/mL (≈ 14 µM) in experiment [1] (ATCC 25923, 18 h); 2.5 µg/mL (≈ 3.51 µM) in experiment [2]; 10 µg/mL (≈ 14 µM) in experiment [3] (ATCC 13315, 18 h); 10 µg/mL (≈ 14 µM) in experiment [4] (ATCC 33495, 18 h); 10 µg/mL (≈ 14 µM) in experiment [5] (ATCC 29212, 18 h); 10 µg/mL (≈ 14 µM) in experiment [6] (ATCC 25922, 18 h). The MIC entry in experiment [7] is “inactive”.

In the case of `C[C@@H]1[C@H](O)[C@@H](C)/C=C/C=C/C=C/C=C/C=C/C=C/C=C/[C@H](O[C@@H]2O[C@H](C)[C@@H](O)[C@H](N)[C@@H]2O)C[C@@H]2O[C@](O)(C[C@@H](O)C[C@@H](O)[C@H](O)CC[C@@H](O)C[C@@H](O)CC(=O)O[C@H]1C)C[C@H](O)[C@H]2C(=O)O` [AMPHOTERICIN B], the MIC entry in experiment [1], in experiment [2], in experiment [3], in experiment [4], in experiment [5] and in experiment [6] was “inactive” throughout. The same compound displayed an MIC in experiment [7] (ATCC 20260, 18 h) of 4 µg/mL (≈ 4.33 µM).

In the case of `Cc1ccc(N2N=C(c3ccccc3)[C@@H](c3ccccc3)[C@@]23CC/C(=C\c2ccccc2)C3=O)cc1`, the minimal inhibitory concentration (MIC) in experiment [1] (ATCC 25923, 18 h) was 0.6 µg/mL (≈ 1.28 µM); in experiment [2], 1.3 µg/mL (≈ 2.77 µM); in experiment [3] (ATCC 13315, 18 h) it was 5 µg/mL (≈ 10.7 µM); in experiment [4] (ATCC 33495, 18 h), 2.5 µg/mL (≈ 5.34 µM); in experiment [5] (ATCC 29212, 18 h), 1.3 µg/mL (≈ 2.77 µM); in experiment [6] (ATCC 25922, 18 h) it was 5 µg/mL (≈ 10.7 µM). The MIC result in experiment [7] is “inactive”.

`O=C1C2(CCC13C(c1ccc(Cl)cc1)C(c1ccccc1)=NN3c1ccccc1)C(c1ccc(Cl)cc1)C(c1ccccc1)=NN2c1ccccc1` (centres undefined): the minimum inhibitory concentration (MIC) came to 10 µg/mL (≈ 13.9 µM) in experiment [1] (ATCC 25923, 18 h); 10 µg/mL (≈ 13.9 µM) in experiment [2]; 10 µg/mL (≈ 13.9 µM) in experiment [3] (ATCC 13315, 18 h); 10 µg/mL (≈ 13.9 µM) in experiment [4] (ATCC 33495, 18 h); 10 µg/mL (≈ 13.9 µM) in experiment [5] (ATCC 29212, 18 h); 10 µg/mL (≈ 13.9 µM) in experiment [6] (ATCC 25922, 18 h). Further, the MIC result in experiment [7] is “inactive”.

Regarding `O=C1C2(CCC13C(c1ccccc1)C(c1ccccc1)=NN3c1ccccc1)C(c1ccccc1)C(c1ccccc1)=NN2c1ccccc1` (centres undefined), the minimal inhibitory concentration (MIC) amounted to 1.3 µg/mL (≈ 2 µM) in experiment [1] (ATCC 25923, 18 h); 2.5 µg/mL (≈ 3.85 µM) in experiment [2]; 10 µg/mL (≈ 15.4 µM) in experiment [3] (ATCC 13315, 18 h); 10 µg/mL (≈ 15.4 µM) in experiment [4] (ATCC 33495, 18 h); 2.5 µg/mL (≈ 3.85 µM) in experiment [5] (ATCC 29212, 18 h); 10 µg/mL (≈ 15.4 µM) in experiment [6] (ATCC 25922, 18 h). Further, the MIC result in experiment [7] is “inactive”.
